Data as given in ChEMBL document CHEMBL3994612, “Novel 4-(4-substituted amidobenzyl)furan-2(5H)-one derivatives as topoisomerase I inhibitors” (Eur J Med Chem, 2017).
pIC50: −log10 of the molar value. Calls of active or inactive are those of the source. The calls are words filed in the database; no cut-off is given here.

Assays:
[1] = target: T1, DNA topoisomerase 1 (Homo sapiens) (UniProt P11387); assay: Inhibition of recombinant human topoisomerase-1 assessed as reduction in relaxation of supercoiled pBR322 DNA substrate at 100 uM after 30 mins by ethidium bromide staining based agarose gel electrophoresis relative to control
T1 sequence (whole entry): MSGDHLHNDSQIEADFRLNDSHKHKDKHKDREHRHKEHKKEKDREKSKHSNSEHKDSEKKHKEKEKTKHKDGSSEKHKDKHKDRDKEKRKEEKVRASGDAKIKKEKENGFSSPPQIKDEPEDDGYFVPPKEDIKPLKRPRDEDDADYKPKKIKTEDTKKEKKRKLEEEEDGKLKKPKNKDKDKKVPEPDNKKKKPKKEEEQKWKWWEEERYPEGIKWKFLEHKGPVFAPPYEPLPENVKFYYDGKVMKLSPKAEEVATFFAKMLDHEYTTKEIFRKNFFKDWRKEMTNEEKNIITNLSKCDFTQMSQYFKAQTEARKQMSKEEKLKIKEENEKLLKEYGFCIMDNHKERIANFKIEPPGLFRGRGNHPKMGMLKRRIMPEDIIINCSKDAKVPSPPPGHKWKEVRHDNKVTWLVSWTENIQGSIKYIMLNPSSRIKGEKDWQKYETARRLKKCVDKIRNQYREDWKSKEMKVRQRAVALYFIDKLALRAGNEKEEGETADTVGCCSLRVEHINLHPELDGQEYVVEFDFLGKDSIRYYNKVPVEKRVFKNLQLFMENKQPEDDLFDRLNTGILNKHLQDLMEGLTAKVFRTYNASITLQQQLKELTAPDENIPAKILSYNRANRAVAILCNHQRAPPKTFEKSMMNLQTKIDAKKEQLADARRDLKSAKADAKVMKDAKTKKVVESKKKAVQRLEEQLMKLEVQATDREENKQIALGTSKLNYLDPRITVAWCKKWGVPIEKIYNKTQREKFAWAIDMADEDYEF
How it was run: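 pBR322 DNA (0.1 µg) and recombinant human Topo I (0.2 units) incubated ± compound 30 min at 37 °C in supplier's Topo I buffer; compounds from DMSO stocks. Stopped with bromophenol blue/xylene cyanol/glycerol dye. Read-out: 1% agarose in 1× TAE, 100 V for 30 min, EB stain (0.5 µg/mL). Percent inhibition from gray-scale band analysis; camptothecin positive control.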

[2] = system: MCF7; assay: Cytotoxicity against human MCF7 cells assessed as reduction in cell viability after 48 hrs by MTT assay; format: functional, cell-based; details: MCF7, 48 h
How it was run: (§1)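 MCF-7, HeLa and A549 cells seeded at 3.5 × 10^3 per well in medium with 10% FBS and left overnight. Medium then replaced with fresh medium holding a range of compound concentrations for 48 h. MTT (5 mg/mL) added, 4 h at 37 °C. Formazan dissolved in DMSO, absorbance read at 570 nm. Triplicate wells per dose; IC50 derived.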

[3] = system: HeLa; assay: Cytotoxicity against human HeLa cells assessed as reduction in cell viability after 48 hrs by MTT assay; format: functional, cell-based; how it was run: as §1
[4] = system: A549; assay: Cytotoxicity against human A549 cells assessed as reduction in cell viability after 48 hrs by MTT assay; format: functional, cell-based; details: A549, 48 h; how it was run: as §1
[5] = target: T1, DNA topoisomerase 1 (Homo sapiens); assay: Inhibition of recombinant human topoisomerase-1 assessed as DNA insertion by measuring drug-DNA-enzyme ternary complex formation up to 100 uM using supercoiled pBR322 DNA substrate after 30 mins by ethidium bromide staining based agarose gel electrophoresis
How it was run: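 Supercoiled pBR322 DNA (0.1 µg) in Topo I buffer (50 mM Tris-HCl pH 7.5, 10 mM MgCl2, 50 mM KCl, 0.1 mM EDTA, 0.5 mM DTT, BSA) pre-incubated with compound 10 min at 25 °C. Excess Topo I (4 units) then added, 30 min at 37 °C. Read-out: 1% agarose/TAE electrophoresis, EB staining, UV imaging. Ethidium bromide positive control; camptothecin negative control.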

[6] = target: T1, DNA topoisomerase 1 (Homo sapiens); assay: Inhibition of recombinant human topoisomerase-1 assessed as DNA insertion by measuring drug-DNA-enzyme ternary complex formation up to 25 uM using supercoiled pBR322 DNA substrate after 30 mins by ethidium bromide staining based agarose gel electrophoresis
How it was run: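 Supercoiled pBR322 DNA (0.1 µg) preincubated with compound 10 min at 25 °C, then excess Topo I (4 units) added, 30 min at 37 °C in 20 µL Tris-HCl pH 7.5 buffer with MgCl2, KCl, EDTA, DTT, BSA. Run on 1% agarose in TAE 40 min, EB post-stained, UV-imaged. Unwinding read as supercoiled retained versus relaxed.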

[7] = target: T1, DNA topoisomerase 1 (Homo sapiens); assay: Poison activity at recombinant human topoisomerase-1 assessed as stabilization of DNA-enzyme cleavage complex by measuring increase in linear DNA using supercoiled pBR322 DNA substrate after 30 mins by ethidium bromide staining based agarose gel electrophoresis
[8] = target: T1, DNA topoisomerase 1 (Homo sapiens); assay: Inhibition of recombinant human topoisomerase-1 assessed as interference in DNA binding to enzyme by measuring reduction in enzyme-DNA complex using supercoiled pBR322 DNA substrate preincubated for 20 mins followed by substrate addition measured after 3 mins by electrophoretic mobility shift assay

SMILES | inhibition [1] [%] | pIC50 [2] | pIC50 [3] | pIC50 [4] | inhibition [5] | inhibition [6] | Activity [7] | inhibition [8]
C=C1OC(=O)C=C1Cc1ccc(NC(=O)Cc2ccccc2C(F)(F)F)cc1 | 32.3 | 4.31 | 4.43 | 4.43 | inactive |  |  | 
O=C(/C=C/c1ccccc1F)Nc1ccc(CC2=CC(=O)OC2)cc1 | 11.7 | < 4.30 | 4.34 | 4.40 |  |  |  | 
C=C1OC(=O)C=C1Cc1ccc(NC(=O)Cc2ccc(C)cc2)cc1 | 47.9 | 5.40 | 5.15 | 5.11 | inactive |  |  | 
C=C1OC(=O)C=C1Cc1ccc(NC(=O)Cc2ccc(Cl)cc2)cc1 | 30.3 | 4.43 | 4.45 | 4.42 | inactive |  |  | 
O=C(Cc1ccccc1C(F)(F)F)Nc1ccc(CC2=CC(=O)OC2)cc1 | 20.3 | 4.36 | 4.35 | 4.31 |  |  |  | 
C=C1OC(=O)C=C1Cc1ccc(NC(=O)/C=C/c2ccccc2F)cc1 | 44.6 | 4.86 | 5.16 | 5.13 | inactive |  |  | 
C=C1OC(=O)C=C1Cc1ccc(NC(=O)Cc2cccc(Cl)c2)cc1 | 22.5 | 4.37 | 4.34 | 4.39 | inactive |  |  | 
O=C(Cc1cccc(C(F)(F)F)c1)Nc1ccc(CC2=CC(=O)OC2)cc1 | 12.3 | 4.40 | 4.36 | < 4.30 |  |  |  | 
O=C(/C=C/c1ccc(F)cc1)Nc1ccc(CC2=CC(=O)OC2)cc1 | 12.1 | 4.32 | < 4.30 | 4.38 |  |  |  | 
C=C1OC(=O)C=C1Cc1ccc(NC(=O)Cc2ccccc2F)cc1 | 32.8 | 4.32 | 4.39 | 4.50 | inactive |  |  | 
C=C1OC(=O)C=C1Cc1ccc(NC(=O)c2ccccc2)cc1 | 28.7 | < 4.30 | 4.32 | 4.30 | inactive |  |  | 
CC[n+]1c(-c2ccccc2)c2cc(N)ccc2c2ccc(N)cc21 |  |  |  |  |  | Active |  | 
CC[C@@]1(O)C(=O)OCc2c1cc1n(c2=O)Cc2cc3ccccc3nc2-1 [CAMPTOTHECIN] |  | 4.15 | 4.22 | 6.62 |  |  |  | 
C=C1OC(=O)C=C1Cc1ccc(NC(=O)Cc2cccc(C(F)(F)F)c2)cc1 | 41.9 | 5.21 | 5.06 | 5.17 | inactive |  |  | 
C=C1OC(=O)C=C1Cc1ccc(NC(=O)Cc2ccc(F)cc2)cc1 | 43.3 | 4.80 | 4.79 | 4.64 | inactive |  |  | 
C=C1OC(=O)C=C1Cc1ccc(NC(=O)/C=C/c2ccc(F)cc2)cc1 | 94 | 5.35 | 5.56 | 5.46 | inactive |  | Dose-dependent effect | Dose-dependent effect
O=C(Cc1ccc(C(F)(F)F)cc1)Nc1ccc(CC2=CC(=O)OC2)cc1 | 11 | 4.33 | 4.31 | 4.34 |  |  |  | 
Cc1ccc(CC(=O)Nc2ccc(CC3=CC(=O)OC3)cc2)cc1 | 19.4 | 4.31 | < 4.30 | 4.38 |  |  |  | 
O=C(/C=C/c1cccc(F)c1)Nc1ccc(CC2=CC(=O)OC2)cc1 | 13.1 | 4.41 | 4.31 | < 4.30 |  |  |  | 
C=C1OC(=O)C=C1Cc1ccc(NC(=O)Cc2ccccc2Cl)cc1 | 21.3 | 4.39 | 4.37 | 4.31 | inactive |  |  | 
C=C1OC(=O)C=C1Cc1ccc(NC(=O)/C=C/c2ccccc2)cc1 | 48.6 | 5.02 | 5.13 | 4.83 | inactive |  |  | 
C=C1OC(=O)C=C1Cc1ccc(NC(=O)Cc2ccccc2)cc1 | 28.5 | < 4.30 | < 4.30 | 4.41 | inactive |  |  | 
C=C1OC(=O)C=C1Cc1ccc(NC(=O)Cc2ccc(C(F)(F)F)cc2)cc1 | 34.9 | 4.40 | 4.40 | 4.37 | inactive |  |  | 
C=C1OC(=O)C=C1Cc1ccc(NC(=O)/C=C/c2cccc(F)c2)cc1 | 34.5 | 4.41 | 4.52 | 4.45 | inactive |  |  | 
